Compounds with a hit are over-represented: about 1.9% of the library has one in this group of screens.
core dimer inh: inhibitors of HCV core protein dimerization, primary screen, biochemical, TR-FRET, high-throughput. inhibition, % at 5 µM. TR-FRET GST/Flag-core106 dimerization, 1536-well. 300,000 compounds, 0.33% hits. AID 1899, 2009;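 active = inhibition above the mean of all tested compounds plus 3 SD, set per screening campaign, cut at about 45% in these data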
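Material: GST/Flag-tagged HCV core106 proteins. Incubation: 4 h, 22.5 °C incubation. Read-out basis: inhibition (%) from 671 over 617 nm ratio. Measured by: TR-FRET, excitation 340 nm, emission 617 and 671 nm.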
NadD block: inhibitors of S. aureus NadD, primary screen, biochemical, colorimetric, uHTS; inhibition, % at 20 µM; AID 602399, 2012; 360,000 compounds, 0.78% hits; Nicotinate-nucleotide adenylyltransferase NadD (Staphylococcus aureus N315); purified NadD enzyme, colorimetric absorbance read-out; in the data active = inhibition above about 26%
VIM-2 inhibitor: VIM-2 metallo-beta-lactamase inhibitors, primary screen, biochemical, epi-absorbance readout, Pseudomonas aeruginosa enzyme | purified VIM-2, nitrocefin hydrolysis, epi-absorbance fluorescence | inhibition, % at 5.6 µM | 290,000 compounds, 0.89% hits;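 active = inhibition above the mean of all tested compounds plus 3 SD, cutoff set per screening run, cut at about 7.5% in these data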;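 note: red hydrolysis product quenches plate fluorescence so inhibitors raise well fluorescence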
IMP-1 inh-1: IMP-1 metallo-beta-lactamase inhibitors, primary screen, biochemical, epi-absorbance readout, Pseudomonas aeruginosa enzyme | purified IMP-1, nitrocefin hydrolysis, epi-absorbance fluorescence | inhibition, % at 5.6 µM | 290,000 compounds, 0.45% hits | AID 1556, 2009;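 active = inhibition above the mean plus 3 SD of all compounds in the same screening run, cut at about 4.5% in these data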
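System: purified IMP-1 / Input: IMP-1 dispensed at 0.2 nM / Medium: 50 mM HEPES pH 7.1, 50 µM ZnSO4, 0.05% Brij 35 / Timing: 15 min enzyme–compound preincubation, then 25 min nitrocefin reaction, 25 °C / Technique: plate fluorescence quenching by hydrolysis product, ex 480/em 530 nm / Repeats: singlicate testing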
IMP-1 inh-2: IMP-1 metallo-beta-lactamase inhibitors, confirmation, selectivity assay for selective VIM-2 inhibitor project, biochemical, epi-absorbance readout, triplicate; purified IMP-1, nitrocefin hydrolysis, epi-absorbance fluorescence; inhibition, % at 5.6 µM; 1,300 tested, under 10 active; AID 1856, 2009; shares compounds with VIM-2 inhibitor; call rule not given here
VIM-2 FRET ctr: VIM-2 inhibitors in FRET format, confirmation, artefact control for selective VIM-2 inhibitor project, biochemical, epi-absorbance artifact exclusion | 1,300 compounds, 23% hits | shares compounds with VIM-2 inhibitor | purified VIM-2, CCF2 FRET substrate hydrolysis | inhibition, % at 5.6 µM;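 active = inhibition above the mean of all tested compounds plus 3 SD, cut at about 19% in these data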
TEM-1 counter: TEM-1 serine beta-lactamase inhibitors, counter-screen for VIM-2 inhibitor project, biochemical, epi-absorbance, HTS; shares compounds with VIM-2 inhibitor; Purified TEM-1, nitrocefin hydrolysis, epi-absorbance fluorescence; inhibition, % at 5.6 µM; 1,300 compounds, 3% hits; AID 1866, 2009;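 active = inhibition above that campaign's mean inhibition plus 3 SD, cut at about 0.46% in these data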
Target sequence (P62593 whole entry, looked up): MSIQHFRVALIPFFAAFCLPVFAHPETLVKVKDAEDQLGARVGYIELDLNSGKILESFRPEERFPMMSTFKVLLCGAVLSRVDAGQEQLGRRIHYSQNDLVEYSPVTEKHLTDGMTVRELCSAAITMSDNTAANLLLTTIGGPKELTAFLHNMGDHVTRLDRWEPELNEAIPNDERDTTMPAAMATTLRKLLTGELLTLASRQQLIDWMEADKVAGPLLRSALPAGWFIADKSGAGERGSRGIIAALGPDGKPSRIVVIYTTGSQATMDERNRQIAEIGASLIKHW
VIM-2 inh conf: VIM-2 metallo-beta-lactamase inhibitors, confirmation, biochemical, epi-absorbance, hits shared with IMP-1 screen. shares compounds with VIM-2 inhibitor. purified VIM-2, nitrocefin hydrolysis. inhibition, % at 5.6 µM. 1,300 compounds, 96% hits. AID 2187, 2009;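 active = inhibition of the VIM-2 beta-lactamase enzyme above about 11% from the earlier first-round screen, limit read from the data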
A number is an active result.

What do the screens show for `COc1ccccc1C(=O)Nc1nnc(SCC(=O)NC2CCCC2)s1`?
core dimer inh: inactive; NadD block: inactive; VIM-2 inhibitor: 12; IMP-1 inh-1: inactive; IMP-1 inh-2: inactive; VIM-2 FRET ctr: 31; TEM-1 counter: inactive; VIM-2 inh conf: 24

Results for CCSc1nccc(-c2nn(-c3ccc(C)cc3)ccc2=O)n1 ?
core dimer inh: inactive; NadD block: inactive; VIM-2 inhibitor: 28.1; IMP-1 inh-1: inactive; IMP-1 inh-2: inactive; VIM-2 FRET ctr: inactive; TEM-1 counter: inactive; VIM-2 inh conf: 39.0

What do the screens show for `Cc1cc(C2C(C#N)=C(N)SC(N)=C2C#N)c(C)s1`?
core dimer inh: 51.2; NadD block: inactive; VIM-2 inhibitor: inactive; IMP-1 inh-1: inactive

What do the screens show for `CCOc1ccc(N=Nc2ccc(O)c3ncccc23)cc1`?
NadD block: inactive; VIM-2 inhibitor: inactive; IMP-1 inh-1: inactive

What do the screens show for `CC1(C)NC(=O)N(CC(=O)Nc2ccc(-n3cnnn3)cc2)C1=O`?
NadD block: inactive

Results for CC1CC1C(=O)N(CCC1=CCCCC1)c1c(N)n(Cc2ccccc2)c(=O)[nH]c1=O (stereo not drawn) ?
core dimer inh: inactive; NadD block: inactive

How did O=C(NCc1cccc(Cl)c1)c1cccc(OC2CCN(C(=O)C3CC3)CC2)c1 do in these assays?
core dimer inh: inactive; NadD block: inactive; VIM-2 inhibitor: 25; IMP-1 inh-1: inactive; IMP-1 inh-2: inactive; VIM-2 FRET ctr: inactive; TEM-1 counter: inactive; VIM-2 inh conf: inactive

What do the screens show for `CCN(CC(=O)NCc1ccc(F)cc1)Cc1cc(=O)n2ccsc2n1`?
core dimer inh: inactive; NadD block: inactive; VIM-2 inhibitor: inactive; IMP-1 inh-1: 7.6

Results for O=[N+]([O-])c1cccc(-c2n[nH]c(=S)n2-c2ccccc2)c1 ?
core dimer inh: inactive; VIM-2 inhibitor: inactive; IMP-1 inh-1: inactive

How did CCc1nnc2c(NCCc3ccc(OC)c(OC)c3)nc3ccccc3n12 do in these assays?
NadD block: inactive; VIM-2 inhibitor: 14.7; IMP-1 inh-1: inactive; IMP-1 inh-2: inactive; VIM-2 FRET ctr: inactive; TEM-1 counter: inactive; VIM-2 inh conf: 20.6

What do the screens show for `Cc1c(C)c2ccc(OCC(=O)NCCCn3ccnc3)cc2oc1=O`?
core dimer inh: inactive; NadD block: inactive; VIM-2 inhibitor: 21; IMP-1 inh-1: inactive; IMP-1 inh-2: inactive; VIM-2 FRET ctr: inactive; TEM-1 counter: inactive; VIM-2 inh conf: 32

Results for Oc1ccc(-c2n[nH]c(=S)n2-c2ccc3c(c2)OCCO3)cc1 ?
core dimer inh: inactive; NadD block: inactive; VIM-2 inhibitor: 14; IMP-1 inh-1: inactive; IMP-1 inh-2: inactive; VIM-2 FRET ctr: 33; TEM-1 counter: inactive; VIM-2 inh conf: 20

Results for C=CCn1c(-c2ccoc2C)n[nH]c1=S ?
core dimer inh: inactive; NadD block: inactive; VIM-2 inhibitor: inactive; IMP-1 inh-1: inactive

Results for Cc1cc(C)cc(Oc2nc(C(F)(F)F)nc3ccccc23)c1 ?
core dimer inh: inactive; NadD block: inactive; VIM-2 inhibitor: inactive; IMP-1 inh-1: inactive

Results for O=C(O)c1[nH]c2ccc(Cl)cc2c1CCN1C(=O)c2ccccc2C1=O ?
core dimer inh: inactive; NadD block: inactive; VIM-2 inhibitor: 65.4; IMP-1 inh-1: inactive; IMP-1 inh-2: inactive; VIM-2 FRET ctr: 79.3; TEM-1 counter: inactive; VIM-2 inh conf: 74.0
